From ChEMBL document CHEMBL2157980, “Discovery of SCH 900229, a Potent Presenilin 1 Selective γ-Secretase Inhibitor for the Treatment of Alzheimer's Disease” (ACS Med Chem Lett, 2012) come the findings set out here.

Molecules are shown by their SMILES.

Assay [1] deals with T1, Presenilin-1 (Homo sapiens, UniProt P49768). In words: Inhibition of PS1 gamma-secretase expressed in HEK cells harboring Awe-Lon gene assessed as reduction of amyloid beta-40 production. The format is cell-based, HEK293. An outline of the steps: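 Cell-based Aβ40 production assay in HEK293 cells carrying APP Awe-Lon. IC50 was the average of at least two determinations, with standard deviation 20%.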

Assay [2] concerns the target T1, Presenilin-1. In words: Inhibition of PS1 gamma-secretase assessed as reduction of amyloid beta-40 production by membrane based assay. An outline of the steps: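 Aβ40 production was measured in a membrane-based assay. IC50 was the average of at least two measurements, with standard deviation 20%.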
The next assay has as its target Presenilin-2 (Homo sapiens, UniProt P49810). In words: Inhibition of PS2 gamma-secretase expressed in HEK cells harboring Awe-Lon gene assessed as reduction of amyloid beta-42 production. The assay is classed as cell-based, HEK293.
The subject of assay [3] is Mus musculus. In words: Antialzheimer activity in transgenic CRND8 mouse assessed as decrease of amyloid beta-40 level in plasma at 30 mg/kg, po after 3 hrs. The format is functional. Also on record: scale not given: the % may be the effect or the level left. An outline of the steps:
(§1)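 CRND8 mice were dosed orally at 30 mg/kg. Aβ40 in plasma and cortex was measured 3 h post-dose and reported as % change, negative for lowering and positive for increase.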

Assay [4] has as its system Mus musculus. In words: Antialzheimer activity in transgenic CRND8 mouse assessed as decrease of amyloid beta-40 level in cortex at 30 mg/kg, po after 3 hrs. The assay is classed as functional. Details: scale not given: the % may be the effect or the level left. An outline of the steps: as §1
Assay [5] can be described thus: Selectivity ratio of IC50 for PS2 gamma-secretase to IC50 for PS1 gamma-secretase. An outline of the steps:
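Inhibitors were tested against reconstituted γ-secretase complexes containing PS1 or PS2. The result is expressed as the PS2/PS1 ratio of IC50 values.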

The subject of assay [6] is Mus musculus. In words: Antialzheimer activity in transgenic CRND8 mouse assessed as increase of amyloid beta-40 level in plasma at 30 mg/kg, po after 3 hrs. The assay is classed as functional. The method, boiled down:
as §1

The subject of assay [7] is Mus musculus. In words: Antialzheimer activity in B6C3F1 mouse assessed as reduction of amyloid beta-40 level in plasma at 10 mg/kg, po after 3 hrs. The assay is classed as functional. Details: scale not given: the % may be the effect or the level left. The method, boiled down: (§2)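 B6C3F1 mice were dosed orally at 10 or 30 mg/kg. Aβ40 in plasma and cortex was measured 3 h after dosing and expressed as % change, with lowering shown as negative.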

Assay [8] concerns Mus musculus. In words: Antialzheimer activity in B6C3F1 mouse assessed as reduction of amyloid beta-40 level in cortex at 10 mg/kg, po after 3 hrs. Also on record: scale not given: the % may be the effect or the level left. The assay is classed as functional. The method, boiled down:
as §2

Chain of Presenilin-2 (P49810 1-297 limits assumed): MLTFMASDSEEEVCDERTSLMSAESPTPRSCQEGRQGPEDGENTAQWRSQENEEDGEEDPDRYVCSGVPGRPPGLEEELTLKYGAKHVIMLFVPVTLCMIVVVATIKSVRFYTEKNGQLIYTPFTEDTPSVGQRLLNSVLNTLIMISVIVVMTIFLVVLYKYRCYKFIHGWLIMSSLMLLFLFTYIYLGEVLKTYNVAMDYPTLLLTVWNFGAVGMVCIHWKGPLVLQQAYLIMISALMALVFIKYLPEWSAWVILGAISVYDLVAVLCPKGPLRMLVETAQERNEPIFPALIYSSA
Chain of Presenilin-2 (P49810 298-448 limits assumed): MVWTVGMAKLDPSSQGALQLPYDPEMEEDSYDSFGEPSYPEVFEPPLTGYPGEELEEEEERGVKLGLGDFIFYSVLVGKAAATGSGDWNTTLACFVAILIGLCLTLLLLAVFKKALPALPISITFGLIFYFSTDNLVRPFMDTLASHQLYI

Regarding `CC(C)S(=O)(=O)CC[C@@H]1OCC[C@@]2(S(=O)(=O)c3ccc(Cl)cc3)c3c(F)ccc(F)c3OC[C@@H]12` (racemic) [listing 1 of 2 here], the 50% inhibitory concentration (IC50) (commonly the midpoint of a concentration-inhibition curve) at Presenilin-1 [1] was 26 nM; on Presenilin-1 [2], 24 nM; at Presenilin-2 it was 10 nM. The Activity in the assay on Mus musculus [3] is listed as 20%; in the assay on Mus musculus [4], 57%.
For `O=S(=O)(c1ccc(Cl)cc1)[C@]12CCO[C@H](CCO)[C@H]1COc1c(F)ccc(F)c12`, the half-maximal inhibitory concentration (IC50) on Presenilin-1 [2] came out at 320 nM.
For the molecule `N#CCC[C@@H]1OCC[C@@]2(S(=O)(=O)c3ccc(Cl)cc3)c3c(F)ccc(F)c3OC[C@@H]12` (racemic), the IC50 on Presenilin-1 [1] worked out at 37 nM; at Presenilin-1 [2], 22 nM; at Presenilin-2, 16 nM. Besides, the Ratio IC50 in [5] was 6. The Activity in the assay with Mus musculus [6] came to 18%.
Regarding `CC(C)S(=O)(=O)CC[C@@H]1OCC[C@@]2(S(=O)(=O)c3ccc(Cl)cc3)c3c(F)ccc(F)c3OC[C@@H]12`, the 50% inhibitory concentration (IC50) on Presenilin-1 [1] is 8 nM; at Presenilin-1 [2], 6 nM; at Presenilin-2 it was 3 nM. Also, the Activity in the assay on Mus musculus [7] was 2%; with Mus musculus [8] it was 58%.
With `CCNC(=O)OCC[C@@H]1OCC[C@@]2(S(=O)(=O)c3ccc(Cl)cc3)c3c(F)ccc(F)c3OC[C@@H]12` (racemic), the values for the 50% inhibitory concentration (IC50) at Presenilin-1 [1], at Presenilin-1 [2] and at Presenilin-2 were 48 nM, 24 nM and 20 nM, respectively.
With `CC(C)S(=O)(=O)CC[C@@H]1OCC[C@@]2(S(=O)(=O)c3ccc(Cl)cc3)c3c(F)ccc(F)c3OC[C@@H]12` (racemic) [listing 2 of 2 here], the Ratio IC50 in assay [5] came out at 6.
